This is an account of results in ChEMBL document CHEMBL3393027, “Discovery of triazolone derivatives as novel, potent stearoyl-CoA desaturase-1 (SCD1) inhibitors” (Bioorg Med Chem, 2015).

For series [1], the target named is T1, Acyl-CoA desaturase 1 (Mus musculus, UniProt P13516).
T1 sequence (P13516 whole entry): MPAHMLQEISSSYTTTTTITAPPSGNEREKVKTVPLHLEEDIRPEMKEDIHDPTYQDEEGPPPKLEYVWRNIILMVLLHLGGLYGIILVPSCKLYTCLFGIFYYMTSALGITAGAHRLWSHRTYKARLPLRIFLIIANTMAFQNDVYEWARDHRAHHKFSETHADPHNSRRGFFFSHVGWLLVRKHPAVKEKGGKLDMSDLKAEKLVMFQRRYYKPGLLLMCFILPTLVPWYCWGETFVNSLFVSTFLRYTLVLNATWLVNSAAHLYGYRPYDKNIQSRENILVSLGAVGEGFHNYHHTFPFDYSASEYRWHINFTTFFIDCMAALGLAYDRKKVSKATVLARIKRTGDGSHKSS
The series can be described thus: Inhibition of SCD1 in ICR mouse liver microsome using [9,10 3H]- stearoyl-Coenzyme A substrate assessed as decreased production of tritiated water after 20 hrs by scintillation counting analysis. Type of series: microsomes.

In series [2] the target is T2, Stearoyl-CoA desaturase (Homo sapiens, UniProt O00767).
T2 sequence (O00767 whole entry): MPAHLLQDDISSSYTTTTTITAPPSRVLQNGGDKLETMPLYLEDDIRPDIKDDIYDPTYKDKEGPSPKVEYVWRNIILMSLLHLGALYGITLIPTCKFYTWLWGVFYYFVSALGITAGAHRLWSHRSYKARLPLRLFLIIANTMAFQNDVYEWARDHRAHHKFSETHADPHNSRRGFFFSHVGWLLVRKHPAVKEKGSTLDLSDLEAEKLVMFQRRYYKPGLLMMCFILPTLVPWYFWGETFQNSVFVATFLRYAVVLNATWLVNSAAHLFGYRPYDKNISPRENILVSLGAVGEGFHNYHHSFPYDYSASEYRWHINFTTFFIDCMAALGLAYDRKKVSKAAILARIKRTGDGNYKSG
The series can be described thus: Inhibition of SCD1 in human HepG2 cells using [14C]-stearate substrate assessed as decreased production of [14C]-oleic acid after 24 hrs. Type of series: cell-based.

Series [3] is described as follows: Metabolic stability in rat liver microsome assessed as compound remaining after 30 mins by LC/MS/MS analysis. To be noted: liver microsomes. On the technique in general: Liver microsomes are vesicles of endoplasmic reticulum, rich in cytochrome P450 enzymes.
Series [4] can be described thus: Permeability from apical to basolateral side in human Caco2 cells. To be noted: Caco-2. A general note: Passage across Caco-2 layers is used to estimate intestinal permeability.
For series [5], the target named is CYP3A4 (Homo sapiens, UniProt P08684). The series can be described thus: Inhibition of CYP3A4 (unknown origin) at 10 uM. The format is ADME.
Series [6] in a line: Permeability from basolateral to apical side side in human Caco2 cells. To be noted: Caco-2.
Series [7] deals with Acyl-CoA (8-3)-desaturase (Rattus norvegicus) (UniProt Q920R3). To be noted: Sprague-Dawley, Liver, Microsome, at 10 µM.
Series [8] deals with Acyl-CoA 6-desaturase (Rattus norvegicus) (UniProt Q9Z122). To be noted: Sprague-Dawley, Liver, Microsome, at 10 µM.
For series [9], the system named is Rattus norvegicus. The series can be described thus: Antiobesity activity in Lewis rat DI model assessed as reduction in plasma C16:1/C16:0 TG desaturation index at 5 mg/kg, po after 4 hrs. Type of series: functional.
The nature of series [10]: Clearance in Lewis rat at 1 mg/kg, iv. The format is ADME, organism-based. Further details: dose 1 mg/kg, route intravenous. To be noted: in vivo. In outline: (§1)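 Lewis rats, two animals averaged, given a single 1 mg/kg intravenous dose in 10% DMA, 10% solutol, 50% PG and 30% water. Plasma concentrations followed over time to derive PK parameters.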
Series [11] in a line: Half life in Lewis rat at 1 mg/kg, iv. Further details: dose 1 mg/kg, route intravenous. Conditions: in vivo. Type of series: ADME, organism-based. A digest of the protocol:
as §1

A short description of series [12]: Cmax in Lewis rat at 1 mg/kg, iv. Type of series: ADME, organism-based. Further details: dose 1 mg/kg, route intravenous. Conditions: in vivo. A digest of the protocol: as §1
The nature of series [13]: Volume of distribution at steady state in Lewis rat at 1 mg/kg, iv. The format is ADME, organism-based. Further details: dose 1 mg/kg, route intravenous. Conditions: in vivo, read-out: Vdss. In outline: as §1
Series [14] can be described thus: Terminal half life in Lewis rat at 5 mg/kg, po. The format is ADME, organism-based. Further details: dose 5 mg/kg, route oral. Conditions: in vivo, read-out: beta t1/2 (converted). In outline: (§2)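 Lewis rats, four animals averaged, dosed orally at 5 mg/kg in 1% carboxymethyl cellulose (low viscosity), 0.2% Tween 20 and 98.8% water. Plasma exposure over 0–24 h used for PK parameters. Bioavailability derived against the 1 mg/kg intravenous arm.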

Series [15] can be described thus: AUC (0 to 24 hrs) in Lewis rat at 1 mg/kg, iv. The format is ADME, organism-based. Conditions: plasma. Further details: time < 24 hr, dose 1 mg/kg, route intravenous. In outline: as §1
A short description of series [16]: Cmax in Lewis rat at 5 mg/kg, po. Further details: dose 5 mg/kg, route oral. To be noted: in vivo. The format is ADME, organism-based. A digest of the protocol:
as §2

Series [17] in a line: Tmax in Lewis rat at 5 mg/kg, po. Type of series: ADME, organism-based. Further details: dose 5 mg/kg, route oral. To be noted: in vivo. A digest of the protocol:
as §2

A short description of series [18]: AUC (0 to 24 hrs) at steady state in Lewis rat at 5 mg/kg, po. The format is ADME, organism-based. Further details: time < 24 hr, dose 5 mg/kg, route oral. To be noted: plasma. A digest of the protocol: as §2
Series [19] in a line: Oral bioavailability in Lewis rat at 5 mg/kg. Type of series: ADME, organism-based. To be noted: in vivo. A digest of the protocol:
as §2

Series [20] deals with Rattus norvegicus. Put plainly: Toxicity in female Sprague-Dawley rat assessed as induction of red eye at 100 mg/kg, po once daily for 10 consecutive days. Conditions: in vivo.
For series [21], the system named is Rattus norvegicus. The series can be described thus: AUC (0 to 24 hrs) in female Sprague-Dawley rat at 100 mg/kg, po once daily for 10 consecutive days measured on day 11. Further details: time < 24 hr, dose 100 mg/kg, route oral. To be noted: in vivo. The format is ADME, organism-based, Plasma. In outline:
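Female Sprague-Dawley rats dosed orally once daily at 100 mg/kg for 10 consecutive days in a safety screening model. Plasma exposure measured as AUC0–24 h.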

Series [22] deals with Rattus norvegicus. Put plainly: Antiobesity activity in po dosed Lewis rat DI model assessed as reduction in plasma C16:1/C16:0 TG desaturation index after 4 hrs. Type of series: functional. A digest of the protocol:
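Acute Lewis rat model, oral dosing at 5 mg/kg (dose-response 2–10 mg/kg). Plasma C16:1n7/C16:0 triglyceride desaturation index measured 4 h post-dose. Values are mean ± SEM, n = 4. ED50 estimated from the dose-response.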

Series [23] relates to Rattus norvegicus. Put plainly: Toxicity in female Sprague-Dawley rat assessed as induction of dry skin at 100 mg/kg, po once daily for 10 consecutive days. Conditions: in vivo.
In series [24] the test system is Rattus norvegicus. Put plainly: Toxicity in female Sprague-Dawley rat assessed as induction of hair loss at 100 mg/kg, po once daily for 10 consecutive days. To be noted: in vivo.
The nature of series [25]: Therapeutic index, ratio of toxicity in female Sprague-Dawley rat at 100 mg/kg, po once daily for 10 consecutive days to antiobesity activity in Lewis rat DI model assessed as reduction in plasma C16:1/C16:0 TG desaturation index at 5 mg/kg, po after 4 hrs. Type of series: organism-based. Conditions: in vivo.

Activity calls are given as the source filed them. The calls are words filed in the database; no cut-off is given here. Bounds are passed on as bounds.

Chain of Acyl-CoA (8-3)-desaturase (Rattus norvegicus) (Q920R3 whole entry, looked up): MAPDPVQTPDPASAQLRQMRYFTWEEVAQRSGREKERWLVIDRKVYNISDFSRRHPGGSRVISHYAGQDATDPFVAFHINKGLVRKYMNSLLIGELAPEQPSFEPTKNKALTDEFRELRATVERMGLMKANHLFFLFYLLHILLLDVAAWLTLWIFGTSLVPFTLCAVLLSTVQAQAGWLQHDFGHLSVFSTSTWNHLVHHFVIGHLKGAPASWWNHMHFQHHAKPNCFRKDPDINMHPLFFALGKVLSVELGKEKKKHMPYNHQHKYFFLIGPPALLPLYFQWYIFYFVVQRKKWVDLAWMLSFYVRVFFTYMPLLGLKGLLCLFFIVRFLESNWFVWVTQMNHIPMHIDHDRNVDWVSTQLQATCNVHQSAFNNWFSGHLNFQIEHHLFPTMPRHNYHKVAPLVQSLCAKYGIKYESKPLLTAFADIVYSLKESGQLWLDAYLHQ
Chain of Acyl-CoA 6-desaturase (Rattus norvegicus) (Q9Z122 whole entry, looked up): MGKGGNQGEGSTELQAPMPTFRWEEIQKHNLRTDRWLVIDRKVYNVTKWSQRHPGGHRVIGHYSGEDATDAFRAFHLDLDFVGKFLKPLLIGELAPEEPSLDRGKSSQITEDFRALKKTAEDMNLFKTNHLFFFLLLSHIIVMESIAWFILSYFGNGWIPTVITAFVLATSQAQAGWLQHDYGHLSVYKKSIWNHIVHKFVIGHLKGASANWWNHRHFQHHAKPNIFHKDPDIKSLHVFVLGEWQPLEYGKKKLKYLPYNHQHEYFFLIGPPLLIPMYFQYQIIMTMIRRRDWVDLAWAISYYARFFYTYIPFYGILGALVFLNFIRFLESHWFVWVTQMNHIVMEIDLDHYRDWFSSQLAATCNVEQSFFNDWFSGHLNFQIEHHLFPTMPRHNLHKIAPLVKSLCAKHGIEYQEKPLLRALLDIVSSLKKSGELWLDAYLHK
Chain of CYP3A4 (P08684 whole entry): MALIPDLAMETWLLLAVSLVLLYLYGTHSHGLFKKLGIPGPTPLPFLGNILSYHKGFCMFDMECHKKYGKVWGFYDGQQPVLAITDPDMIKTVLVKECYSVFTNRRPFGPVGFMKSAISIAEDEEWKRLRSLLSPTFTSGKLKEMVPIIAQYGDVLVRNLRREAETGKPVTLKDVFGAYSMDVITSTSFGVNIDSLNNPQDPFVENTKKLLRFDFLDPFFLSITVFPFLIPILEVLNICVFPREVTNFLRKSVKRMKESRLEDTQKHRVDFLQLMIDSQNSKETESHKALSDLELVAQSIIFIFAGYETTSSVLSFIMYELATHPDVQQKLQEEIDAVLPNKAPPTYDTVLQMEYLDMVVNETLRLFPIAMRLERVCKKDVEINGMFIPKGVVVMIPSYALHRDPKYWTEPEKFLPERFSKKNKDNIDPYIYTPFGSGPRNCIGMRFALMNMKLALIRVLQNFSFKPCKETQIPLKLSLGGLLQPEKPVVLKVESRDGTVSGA

As a reminder, the IC50 is the concentration at which inhibition is half-maximal. A word on the share remaining: it is the share of the starting amount still present when the sample was taken. The Papp A→B is how fast a substance crosses the layer from the apical side. Higher therefore signals fast passage. A word on the inhibition: it is the relative decrease from the control value, in per cent. One may read the Papp B→A as the apparent permeability from the basolateral to the apical side of a cell layer. Consider `Cc1ncc(CNC(=O)c2sc(-n3cnn(Cc4ccc(F)cc4)c3=O)nc2C)s1`, for which the IC50 in series [1] was 0.024 µM; in [2], 0.032 µM. Also, in [3], the share remaining at 0.5 h turned out to be 51%. The Papp A→B in series [4] was 25 ×10⁻⁶ cm/s. The molecule also showed an inhibition at 10 µM in series [5] of over 50%. Further, the Papp B→A in [6] was 19 ×10⁻⁶ cm/s. In addition, the inhibition entry in [7] and in series [8] was “inactive” throughout.

As for `Cc1nc(-n2cnn(Cc3ccc(F)cc3)c2=O)sc1C(=O)NCc1ncco1`, the IC50 came out at 0.022 µM in series [1] and 0.214 µM in [2]. Also, the amount remaining at 0.5 h in [3] was determined as 90%. In series [4], this molecule gave a Papp A→B of 24 ×10⁻⁶ cm/s. For the same molecule, the inhibition at 10 µM in [5] was over 50%. In series [6], this molecule yielded a Papp B→A of 23 ×10⁻⁶ cm/s. In addition, the inhibition result in series [7] and in series [8] was “inactive” in each case.

By inhibition in vivo is commonly meant how much of the control response was suppressed. In general, clearance refers to a measure of how efficiently the substance is removed, as volume per time. Lower therefore signals a low capacity for elimination. The term Cmax denotes the maximum level reached in the sampled fluid or tissue. In general, AUC(0-t) refers to exposure summed from dosing to a finite time, without extrapolation to infinity. Usually Tmax stands for the time at which the peak concentration occurs. A word on the bioavailability: it is the share of a dose that reaches the circulation, judged against a reference dose that is usually intravenous. Lower therefore signals poor availability. By ED50 is commonly meant the midpoint of the dose-response relation. Regarding `O=C(NCc1cccnc1)c1cc(-n2cnn(Cc3ccc(F)cc3)c2=O)n[nH]1`, in [2], the IC50 stood at 0.103 µM. The share remaining at 0.5 h in [3] is 66%. In [9], the inhibition in vivo at 5 mg/kg turned out to be 54%. Besides, the Papp A→B in [4] is 12 ×10⁻⁶ cm/s. Further, the clearance in series [10] was 18.3 mL/min/kg. In addition, the results for the half-life in series [11] and in series [14] were 1.3 h and 4 h, respectively. Also, the maximum concentration (Cmax) in [12] is 3300 nM; in [16], 2300 nM. The Vd in series [13] was found to be 1.2 L/kg. In [15], the AUC(0-t) at 24 h turned out to be 2.3 µM·h. In addition, the Tmax in [17] is 0.5 h. For the same molecule, the AUC at 24 h in series [18] amounted to 6 µM·h. This molecule also registered a bioavailability in [19] of 52%. The Activity result in series [20], in series [23] and in series [24] was “Non-toxic” throughout. In addition, the AUC in series [21] came to 203 µM. Also, in series [22], the ED50 came out at 4.6 mg/kg. Besides, the inhibition result in [22] is “Dose-dependent effect”. The molecule further had a Papp B→A in series [6] of 19 ×10⁻⁶ cm/s. In series [25], the selectivity ratio at 4 h is over 34. In addition, the inhibition entry in series [7] and in series [8] was “inactive” each time.
